Experimental data published in ChEMBL document CHEMBL3286377, “Microwave-assisted synthesis of C-8 aryl and heteroaryl inosines and determination of their inhibitory activities against Plasmodium falciparum purine nucleoside phosphorylase” (Eur J Med Chem, 2014).
Calls of active or inactive are those of the source. No cut-off for these calls is given here.

Key:
Sindbis virus = assay: Antiviral activity against Sindbis virus assessed as inhibition of virus-induced cytopathicity at 100 uM by cell-based assay; format: functional, organism-based
Procedure, shortened: (§1)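 Confluent HEL, Vero, HeLa or MDCK monolayers were infected with 100 CCID50 of virus in the presence of varying compound concentrations. Activity is expressed as EC50, the concentration that halves virus-induced cytopathicity.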

Human alphaherpesvirus 2 [1] = assay: Antiviral activity against Herpes simplex virus type 2 Lyons assessed as inhibition of virus-induced cytopathicity at 100 uM by cell-based assay; format: functional, organism-based; procedure, shortened: as §1
Influenza A virus = assay: Antiviral activity against Influenza A virus H1N1 assessed as inhibition of virus-induced cytopathicity at 100 uM by cell-based assay; format: functional, organism-based
Procedure, shortened: (§2)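 Inhibition of virus-induced cytopathicity in confluent cell monolayers (HEL, Vero, HeLa or MDCK cells), tested at varying compound concentrations with 100 µM the level assessed. Cytopathicity was scored once it was complete in untreated virus-infected controls. Activity is expressed as EC50, the concentration reducing virus-induced cytopathicity by 50%.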

Human alphaherpesvirus 1 [2] = assay: Antiviral activity against Herpes simplex virus type 1 KOS assessed as inhibition of virus-induced cytopathicity at 100 uM by cell-based assay; format: functional, organism-based; procedure, shortened: as §1
[3] = Hydrolytic stability of the compound in citrate buffer at 50 uM at pH 5 up to 24 hrs by HPLC analysis; format: physicochemical; conditions: pH 5, 24 h
Procedure, shortened: (§3)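 A 5 mM DMSO stock was diluted to 50 µM final in phosphate (pH 7.4), citrate (pH 5.0) or trifluoroacetate (pH 1.2) buffer and incubated at 37 °C. Aliquots taken at 0, 0.5, 1, 4 and 24 h were analysed by reverse-phase HPLC. The mobile phase ran from 10 to 100% acetonitrile against water with 0.05% TFA over 20 min, at 1.0 mL/min.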

Coxsackievirus B4 = assay: Antiviral activity against Coxsackievirus B4 assessed as inhibition of virus-induced cytopathicity at 100 uM by cell-based assay; format: functional, organism-based; procedure, shortened: as §1
[4] = system: Mammalian orthoreovirus 1; assay: Antiviral activity against Reovirus 1 assessed as inhibition of virus-induced cytopathicity at 100 uM by cell-based assay; format: functional; procedure, shortened: as §1
Vaccinia virus = assay: Antiviral activity against Vaccinia virus Lederle assessed as inhibition of virus-induced cytopathicity at 100 uM by cell-based assay; format: functional, organism-based; conditions: Orthopoxvirus vaccinia
Procedure, shortened: (§4)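 Confluent HEL, Vero, HeLa or MDCK monolayers were infected with 100 CCID50 of virus in the presence of varying compound concentrations, with 100 µM the level assessed. Cytopathic effect was recorded once it was complete in untreated infected controls. EC50 is the concentration reducing virus-induced cytopathicity by 50%.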

[5] = Inhibition of Plasmodium falciparum PNP expressed in Escherichia coli BL21(DE3) using inosine as substrate by spectrophotometric analysis
Procedure, shortened: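 Recombinant PfPNP (His-vector, E. coli BL21(DE3), 1 mM IPTG, 37 °C, 4 h) was assayed at 25 nM. The mix held 50 mM KH2PO4 pH 7.5, 60 mU xanthine oxidase and 25 µM inosine, at 25 °C. Uric acid formation was followed at 293 nm. Rates were measured at five or more inhibitor concentrations.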

Escherichia coli = assay: Inhibition of Escherichia coli PNP-mediated inosine hydrolysis assessed as residual activity at 250 uM after 1 hr by RP-HPLC analysis relative to control
Procedure, shortened: (§5)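 Enzyme levels were 20 nM for E. coli and M. hyorhinis PNP and 6 nM for human PNP, in buffer of 50 mM MOPS, 0.2 mM EDTA and 200 mM potassium phosphate, pH 6.5, at 37 °C. Compound (250 µM) and inosine (100 µM) were incubated 60 min. Conversion to hypoxanthine was measured by RP-18 HPLC using an NaH2PO4/heptanesulfonate (pH 3.2) to acetonitrile gradient.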

HeLa = assay: Cytotoxicity against human HeLa cells up to 100 uM; format: cell-based
[6] = Hydrolytic stability of the compound in phosphate buffer at 50 uM at pH 7.4 up to 24 hrs by HPLC analysis; format: physicochemical; conditions: pH 7.4, 24 h; procedure, shortened: as §3
Human alphaherpesvirus 1 [7] = assay: Antiviral activity against thymidine kinase-deficient ACV-resistant Herpes simplex virus type 1 KOS assessed as inhibition of virus-induced cytopathicity at 100 uM by cell-based assay; format: functional, organism-based; procedure, shortened: as §4
HEL = assay: Cytotoxicity against HEL up to 100 uM; format: cell-based; conditions: human
MDCK = assay: Cytotoxicity against MDCK cells up to 100 uM; format: cell-based, Canis lupus familiaris; conditions: dog
Human alphaherpesvirus 2 [8] = assay: Antiviral activity against Herpes simplex virus type 2 G assessed as inhibition of virus-induced cytopathicity at 100 uM by cell-based assay; format: functional, organism-based; conditions: strain G; procedure, shortened: as §1
[9] = system: Respiratory syncytial virus; assay: Antiviral activity against Respiratory syncytial virus Long assessed as inhibition of virus-induced cytopathicity at 100 uM by cell-based assay; format: functional, organism-based; procedure, shortened: as §1
[10] = system: Vesicular stomatitis virus; assay: Antiviral activity against Vesicular stomatitis virus assessed as inhibition of virus-induced cytopathicity at 100 uM by cell-based assay; format: functional, organism-based; procedure, shortened: as §4
Mesomycoplasma hyorhinis = assay: Inhibition of Mycoplasma hyorhinis PNP-mediated inosine hydrolysis assessed as residual activity at 250 uM after 1 hr by RP-HPLC analysis relative to control; procedure, shortened: as §5
[11] = target: T1, Purine nucleoside phosphorylase (Homo sapiens) (UniProt P00491); assay: Inhibition of human PNP-mediated inosine hydrolysis assessed as residual activity at 250 uM after 1 hr by RP-HPLC analysis relative to control; procedure, shortened: as §5
T1 sequence (whole entry): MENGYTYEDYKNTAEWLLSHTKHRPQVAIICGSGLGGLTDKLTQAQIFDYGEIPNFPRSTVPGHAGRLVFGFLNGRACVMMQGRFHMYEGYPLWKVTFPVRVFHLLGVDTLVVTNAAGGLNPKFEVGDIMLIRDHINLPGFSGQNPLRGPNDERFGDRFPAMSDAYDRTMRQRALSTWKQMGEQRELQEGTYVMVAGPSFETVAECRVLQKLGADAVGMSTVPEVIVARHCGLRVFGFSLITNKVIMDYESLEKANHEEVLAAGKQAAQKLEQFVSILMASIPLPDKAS

[12] = Half life of the compound in trifluoroacetate buffer at 50 uM at pH 1.2 by HPLC analysis; format: physicochemical; procedure, shortened: as §3
CCRF-CEM = assay: Cytotoxicity against human CEM cells up to 100 uM; format: cell-based
Plasmodium falciparum = assay: Antiplasmodial activity against chloroquine-sensitive Plasmodium falciparum 3D7 assessed as growth inhibition at 25 uM; format: functional, organism-based
Procedure, shortened: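 Intraerythrocytic-stage growth assay against the chloroquine-sensitive P. falciparum 3D7 strain. Compounds were tested at a single level of 25 µM, with chloroquine run in the same assay as reference.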

Punta Toro virus = assay: Antiviral activity against Punta Toro virus assessed as inhibition of virus-induced cytopathicity at 100 uM by cell-based assay; format: functional, organism-based; procedure, shortened: as §1
Vero = assay: Cytotoxicity against African green monkey Vero cells up to 100 uM; format: cell-based; conditions: chlorocebus sabaeus
Human respirovirus 3 = assay: Antiviral activity against Parainfluenza virus 3 assessed as inhibition of virus-induced cytopathicity at 100 uM by cell-based assay; format: functional, organism-based; procedure, shortened: as §1
Influenza B virus = assay: Antiviral activity against Influenza B virus assessed as inhibition of virus-induced cytopathicity at 100 uM by cell-based assay; format: functional, organism-based; procedure, shortened: as §2
Influenza A virus H3N2 = assay: Antiviral activity against Influenza A virus H3N2 assessed as inhibition of virus-induced cytopathicity at 100 uM by cell-based assay; format: functional, organism-based; procedure, shortened: as §2

Row | Structure (SMILES) | Activity (Sindbis virus) | Activity (Human alphaherpesvirus 2 [1]) | Activity (Influenza A virus) | Activity (Human alphaherpesvirus 1 [2]) | Stability [3] | Activity (Coxsackievirus B4) | Activity [4] | Activity (Vaccinia virus) | Ki ([5]; read-out: Ki) [µM] | Activity (HeLa) | Stability [6] | Activity (Human alphaherpesvirus 1 [7]) | Activity (Human alphaherpesvirus 2 [8]) | Activity [9] | Activity [10] | half-life at 50 µM [12] [h] | Activity (Punta Toro virus) | Activity (Human respirovirus 3) | Activity (Influenza B virus) | Activity (Influenza A virus H3N2) | further results
1 | O=c1[nH]cnc2c1nc(-c1ccc(C(F)(F)F)cc1)n2[C@@H]1O[C@H](CO)[C@@H](O)[C@H]1O | inactive | inactive | inactive | inactive | Stable | inactive | inactive | inactive | 3.69 | Non-toxic | Stable | inactive | inactive | inactive | inactive | 5 | inactive | inactive | inactive | inactive | Activity (Escherichia coli): 96%; Activity (HEL): Non-toxic; Activity (MDCK): Non-toxic; Activity (Mesomycoplasma hyorhinis): 96%; Activity [11]: 96%; Activity (CCRF-CEM): Non-toxic; growth inhibition (GI) (Plasmodium falciparum): inactive; Activity (Vero): Non-toxic
2 | O=c1[nH]cnc2c1nc(-c1ccncc1)n2[C@@H]1O[C@H](CO)[C@@H](O)[C@H]1O | inactive | inactive | inactive | inactive | Stable | inactive | inactive | inactive | > 80 | Non-toxic | Stable | inactive | inactive | inactive | inactive | 10 | inactive | inactive | inactive | inactive | Activity (HEL): Non-toxic; Activity (MDCK): Non-toxic; Activity (CCRF-CEM): Non-toxic; Activity (Vero): Non-toxic
3 | O=c1[nH]cnc2c1nc(-c1cccc(C(F)(F)F)c1)n2[C@@H]1O[C@H](CO)[C@@H](O)[C@H]1O | inactive | inactive | inactive | inactive | Stable | inactive | inactive | inactive | 5.33 | Non-toxic | Stable | inactive | inactive | inactive | inactive | 5 | inactive | inactive | inactive | inactive | Activity (Escherichia coli): 96%; Activity (HEL): Non-toxic; Activity (MDCK): Non-toxic; Activity (Mesomycoplasma hyorhinis): 96%; Activity [11]: 96%; Activity (CCRF-CEM): Non-toxic; growth inhibition (GI) (Plasmodium falciparum): inactive; Activity (Vero): Non-toxic
4 | OC[C@H]1O[C@@H](n2cnc3c(O)ncnc32)[C@H](O)[C@@H]1O [INOSINE] |  |  |  |  |  |  |  |  |  |  |  |  |  |  |  | 5 |  |  |  |  | 
5 | Cc1ccc(-c2nc3c(=O)[nH]cnc3n2[C@@H]2O[C@H](CO)[C@@H](O)[C@H]2O)cc1 | inactive | inactive | inactive | inactive | Stable | inactive | inactive | inactive |  |  | Stable | inactive | inactive | inactive | inactive | 5 | inactive | inactive | inactive | inactive | Ki [5]: ND(Insoluble)
